Hits are enriched below; roughly 1.5% of the tested compounds scored in any of these assays.
CCR6 antagonist: blocks CCL20-driven beta-arrestin recruitment at human CCR6; P51684; CHO-K1 CCR6 PathHunter beta-arrestin, luminescence, CCL20-stimulated; inhibition, % at 20 µM; 340,000 compounds, 0.49% hits; AID 493098;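 active means compounds whose inhibition of the agonist-driven luminescence signal at 20 µM reaches about 50%, limit read from the data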;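 further: cells stimulated with CCL20 at 14 nM final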
Target sequence (P51684 whole entry, looked up): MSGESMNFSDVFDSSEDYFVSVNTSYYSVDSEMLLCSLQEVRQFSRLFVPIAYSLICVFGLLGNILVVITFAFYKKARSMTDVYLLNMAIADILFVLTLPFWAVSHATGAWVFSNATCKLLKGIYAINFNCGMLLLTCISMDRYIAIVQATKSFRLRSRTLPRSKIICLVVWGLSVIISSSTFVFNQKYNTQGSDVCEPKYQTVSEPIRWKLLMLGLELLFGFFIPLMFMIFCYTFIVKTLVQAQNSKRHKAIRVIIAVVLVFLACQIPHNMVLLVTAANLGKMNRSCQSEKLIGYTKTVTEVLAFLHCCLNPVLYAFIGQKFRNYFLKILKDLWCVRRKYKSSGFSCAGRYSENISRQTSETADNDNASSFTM
EBI2 block: EBI2 (human) antagonism; P32249; EBI2 beta-arrestin recruitment, luminescence, 7a,25-OHC stimulated; inhibition, % at 5 µM; 360,000 compounds, 0.81% hits; AID 651636; in the data active means inhibition above about 38%;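 further: enzyme fragment complementation signal reports receptor beta-arrestin coupling in cells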
CXCR6 inh: inhibitors of human CXCR6 receptor | O00574 | CHO-K1 PathHunter CXCR6 beta-arrestin, luminescence | inhibition, % at 20 µM | 360,000 compounds, 0.36% hits; in the data active means inhibition above about 34%, passing the limit was not always enough;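 further: antagonist mode with CXCL16 agonist at 10 nM final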
APJ ag: agonists of human APJ apelin receptor. 330,000 compounds, 0.11% hits. AID 2520. activation, % at 20 µM. P35414. CHO-K1 APJ PathHunter beta-arrestin, luminescence; 0% DMSO wells, 100% apelin;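 active means activation more than six SD over the plate average, tested at 20 µM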
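Test system: CHO-K1 APJ beta-arrestin complementation cell line. Amount: cell density 1000 per well. Controls: DMSO negative, 10 nM Apelin-13 positive. Signal: luminescent beta-gal fragment complementation, chemiluminescent substrate. Read-out basis: agonist-driven arrestin binding to APJ. Timing: compound stimulation 90 min at 25 °C, detection 60 min.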
APJ antag: APJ receptor antagonism; 330,000 compounds, 0.32% hits; inhibition, % at 20 µM; CHO-K1 APJ beta-arrestin complementation, luminescence;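 active means inhibition above about 40% at 20 µM, limit read from the data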;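 further: cells challenged with 10 nM apelin-13 agonist together with compound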
APJ ag conf: confirmation of human APJ apelin receptor agonists; shares compounds with APJ ag; CHO-K1 APJ PathHunter beta-arrestin, luminescence; activation, % at 20 µM; 310 compounds, 10% hits;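 active means activation above 40%, taking the highest of four retests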
A number is an active result.

How did O=C(Cc1cnc2ncnn2c1)N1CCc2c([nH]c3ccccc23)C1c1ccccc1F (configuration not stated) do in these assays?
CCR6 antagonist: inactive; EBI2 block: inactive; CXCR6 inh: inactive; APJ ag: inactive; APJ antag: inactive

What do the screens show for `O=C(ONC1=NCCCCC1)c1cccc([N+](=O)[O-])c1`?
CCR6 antagonist: inactive; EBI2 block: inactive; CXCR6 inh: inactive; APJ ag: inactive; APJ antag: inactive

Results for N#Cc1c2ccc([N+](=O)[O-])cc2[n+]([O-])n1-c1ccccc1 ?
EBI2 block: inactive; CXCR6 inh: inactive; APJ ag: 13; APJ antag: inactive; APJ ag conf: inactive

What do the screens show for `O=Cc1c(N2CCC3(CC2)OCCO3)nc2ccccn2c1=O`?
CCR6 antagonist: inactive; EBI2 block: inactive; CXCR6 inh: inactive; APJ ag: inactive; APJ antag: inactive

What do the screens show for `O=C(Cn1ncc2c([nH]c3ccccc32)c1=O)Nc1ccc(CN2CCCCC2)cc1`?
CCR6 antagonist: inactive; EBI2 block: inactive; CXCR6 inh: inactive; APJ ag: 91; APJ antag: inactive; APJ ag conf: inactive

How did O=C(CN1CCN(c2ncc(C(F)(F)F)cc2Cl)CC1)N1CCN(c2ncc(C(F)(F)F)cc2Cl)CC1 do in these assays?
CCR6 antagonist: inactive; EBI2 block: inactive; CXCR6 inh: inactive; APJ ag: inactive; APJ antag: inactive

How did Cc1ccc(C)c(NC(=O)/C(C#N)=C/c2ccc(Sc3nncn3C)c([N+](=O)[O-])c2)c1 do in these assays?
APJ ag: 44; APJ antag: inactive; APJ ag conf: inactive

What do the screens show for `Cc1onc(-c2ccccc2Cl)c1C(=O)O/N=C(\N)c1ccccc1`?
CCR6 antagonist: inactive; EBI2 block: inactive; CXCR6 inh: inactive; APJ ag: 31; APJ antag: inactive; APJ ag conf: inactive

What do the screens show for `O=C(c1ccncc1)c1ccc(NS(=O)(=O)c2ccc(Br)s2)cc1`?
CCR6 antagonist: inactive; EBI2 block: inactive; CXCR6 inh: inactive; APJ ag: inactive; APJ antag: inactive

Results for CCOC(=O)C1CCCN(C(=O)c2ccc3ccccc3c2)CC1 (configuration not stated) ?
EBI2 block: inactive; CXCR6 inh: inactive

Results for CC(=O)Nc1ccc(Nc2ccc3nonc3c2[N+](=O)[O-])cc1 ?
CCR6 antagonist: inactive; EBI2 block: inactive; CXCR6 inh: inactive; APJ ag: inactive; APJ antag: inactive

How did Cc1cccc(NC(=S)NC(=O)/C=C/c2ccccc2)n1 do in these assays?
CCR6 antagonist: inactive; EBI2 block: inactive; CXCR6 inh: inactive; APJ ag: 11; APJ antag: inactive; APJ ag conf: inactive

How did COc1ccc(CC(=O)NNC(=O)c2cc(Cl)ccc2OC)cc1 do in these assays?
CCR6 antagonist: inactive; EBI2 block: inactive; CXCR6 inh: inactive; APJ ag: inactive; APJ antag: inactive

How did CC(C(=O)NCc1ccco1)n1nc(-c2ccccc2)c2cc(Cl)ccc21 (configuration not stated) do in these assays?
CCR6 antagonist: inactive; EBI2 block: inactive; CXCR6 inh: inactive; APJ ag: inactive; APJ antag: inactive

How did N/C(=N\OC(=O)c1ccc(Cl)c([N+](=O)[O-])c1)c1ccccn1 do in these assays?
CCR6 antagonist: inactive; EBI2 block: inactive; CXCR6 inh: inactive; APJ ag: 17; APJ antag: inactive; APJ ag conf: inactive

What do the screens show for `N#Cc1ccc(NC(=O)Nc2ccc(Oc3ccc(NC(=O)Nc4ccc(C#N)cc4)cc3)cc2)cc1`?
CCR6 antagonist: inactive; EBI2 block: inactive; CXCR6 inh: inactive; APJ ag: 19; APJ antag: inactive; APJ ag conf: inactive

Results for CC(C)(C)OC(=O)C[C@H]1C/C=C\C[C@@H](CC(=O)N[C@@H](CO)Cc2ccccc2)C(=O)NC[C@H](c2ccccc2)OC1=O ?
CCR6 antagonist: inactive; EBI2 block: inactive; CXCR6 inh: inactive; APJ ag: inactive; APJ antag: inactive

How did COC(=O)c1cc(NC(=O)CSc2nnc(N)s2)ccc1Cl do in these assays?
CCR6 antagonist: inactive; EBI2 block: inactive; CXCR6 inh: inactive; APJ ag: inactive; APJ antag: inactive

What do the screens show for `O=[N+]([O-])c1cc(-c2nc3nc4ccccc4nc3n2CCc2ccccc2)cc([N+](=O)[O-])c1`?
CCR6 antagonist: inactive; EBI2 block: inactive; CXCR6 inh: inactive; APJ ag: 17; APJ antag: inactive; APJ ag conf: inactive

Bioassay records from PubChem BioAssay.
